Published values of several laboratories.
Protocols differ between the studies behind these lines.
Cell line: A549
Effect on: cell growth or viability

Structure (SMILES) | technique | time | IC50 [µM]
Nc1ccn([C@@H]2O[C@H](CO)[C@@H](O)C2(F)F)c(=O)n1 | CCK-8 | 72 h | 0.0151
NNC(=O)c1ccncc1 | MTT | 72 h | > 450
O=C(N/N=C/CN1CCCCC1)Nc1cc2c(Nc3ccc(F)c(Cl)c3)ncnc2cc1O[C@H]1CCOC1 | MTT | 72 h | 4.2
C/C=C/C(=O)Nc1cc(Nc2nc(Nc3cnn(C)c3)c3sccc3n2)c(OC)cc1N(C)CCN(C)C | MTT |  | 25.9
CCN(CC)CCn1cccc1/C=N/NC(=O)Nc1cc2c(Nc3ccc(F)c(Cl)c3)ncnc2cc1OC | MTT | 72 h | 0.43
COCCCOc1ccnc(COc2ccc(NC(=O)Nc3ccc(Cl)cc3)cc2)c1C | MTT | 72 h | 10.2
COc1cc2ncnc(Nc3ccc(F)c(Cl)c3)c2cc1NC(=O)N/N=C/CN1CCCC1 | MTT | 72 h | 5.67
O=C1Nc2ccccc2/C1=N/NC(=O)c1cc2ccccc2[nH]1 |  |  | 13
COc1ccc(NC(=O)Nc2ccc(OCc3ncc(C)c(OC)c3C)cc2)cc1 | MTT | 72 h | 12.9
CS(=O)(=O)c1ccc(-n2cc(C=N/N=c3\[nH]c(-c4ccc(Br)cc4)cs3)c(-c3ccc([N+](=O)[O-])cc3)n2)cc1 | MTT | 48 h | 28.4
CC1=C(O)C(=O)C=C2C1=CC=C1[C@@]2(C)CC[C@@]2(C)[C@@H]3C[C@](C)(C(=O)OCCCCO)CC[C@]3(C)CC[C@]12C | MTT | 48 h | 3.06
COc1ccccc1CNCC(O)COc1cccc2[nH]c3ccccc3c12 (centres unmarked) | CCK-8 | 72 h | 13.9
COc1cc(CNC(=O)C[C@H](C)CCC=C(C)C)ccc1OCc1cn(-c2ccc(Cl)cc2)nn1 | SRB | 48 h | 10.6
Brc1ccc(Nc2nc(NCc3ccccc3)nc(NCc3ccccc3)n2)cc1 | SRB | 72 h | 14.9
COc1ccccc1NCCCNCC(O)COc1cccc2[nH]c3ccccc3c12 (centres unmarked) | CCK-8 | 72 h | 10.8
COc1c(C)cnc(COc2ccc(NC(=O)Nc3ccc(Cl)c(C(F)(F)F)c3)cc2)c1C | MTT | 72 h | 6.63
O=C1NCCc2[nH]c(-c3ccncc3)cc21 |  |  | > 10
CN(C)C/C=N/NC(=O)Nc1cc2c(Nc3ccc(F)c(Cl)c3)ncnc2cc1O[C@H]1CCOC1 | MTT | 72 h | 5.38
CCn1c(-c2nnc(NC(=O)c3cc4c([nH]c5ccccc54)c(-c4cc(OC)c(OC)c(OC)c4)n3)s2)cc2ccccc21 | MTT | 72 h | 10.9
C=CC(=O)Nc1cccc(Oc2nc(Nc3ccc(N4CCN(C)CC4)cc3)nc3ccsc23)c1 | MTT |  | 4.22
CC(=O)O[C@H]1C(=O)[C@@]2(C)[C@H]([C@H](OC(=O)c3ccccc3)[C@]3(O)C[C@H](OC(=O)[C@H](O)[C@@H](NC(=O)c4ccccc4)c4ccccc4)C(C)=C1C3(C)C)[C@]1(OC(C)=O)CO[C@@H]1C[C@@H]2O | SRB |  | 0.0025

Structure (SMILES) | technique | time | IC50 [µM]
CC(C)Cc1ccc(-c2nn(-c3ccc(S(C)(=O)=O)cc3)cc2/C=N/N=c2\[nH]c(-c3ccc(Br)cc3)cs2)cc1 | MTT | 48 h | 15.3
CCOC(=O)/C=C1\S/C(=N\C(=O)c2ccc3ccccc3c2)N(C2CCCCC2)C1=O |  | 48 h | 13.8
C=CC(=O)Nc1cc(Nc2nccc(-c3cn(C)c4ccccc34)n2)c(OC)cc1N(C)CCN(C)C | MTT |  | 0.379
Nc1ccc(Cl)c[n+]1[Pt-2]([Cl])([Cl])[n+]1cc(Cl)ccc1N | MTT | 48 h | 6.34
COc1ccccc1OCCN1CCOC(COc2cccc3[nH]c4ccccc4c23)C1 (centres unmarked) | CCK-8 | 72 h | > 100
COc1cc2c(Nc3ccc(NC(=O)c4ccccc4)cc3)ncnc2cc1OCCCN1CCOCC1 | MTS | 48 h | 3.2
Cc1ccc(-c2ccc(O)cc2)c(C(=C2C=CC(=O)C=C2)c2ccc(O)cc2)c1C#Cc1ccc(O)cc1 | MTT | 48 h | 17.6
Cc1ccc(-c2csc(Nc3ccc4c(O)ncnc4c3)n2)cc1 | MTT |  | 27
O=C(NC(=S)Nc1ccccc1)c1ccc2ccccc2c1 |  | 48 h | 6.86
CN1C(=O)/C(=N\NC(=O)c2cc3ccccc3[nH]2)c2cc(Br)ccc21 |  |  | 1.49
C=C(Cl)C(=O)Nc1cc(Nc2nc(Nc3cnn(C)c3)c3sccc3n2)c(OC)cc1N(C)CCN(C)C | MTT |  | 0.441
COc1c(C)cnc(COc2ccc(NC(=O)Nc3cccc(C(F)(F)F)c3)cc2)c1C | MTT | 72 h | 20.2
O=C(N/N=C/c1cccn1CCCN1CCCC1)Nc1cc2c(Nc3ccc(F)c(Cl)c3)ncnc2cc1O[C@H]1CCOC1 | MTT | 72 h | 4.36
CC1=C(O)C(=O)C=C2C1=CC=C1[C@@]2(C)CC[C@@]2(C)[C@@H]3C[C@](C)(C(=O)OCCCCCCO)CC[C@]3(C)CC[C@]12C | MTT | 48 h | > 100
Cn1c(=O)c2c(ncn2Cc2nnc(SCC(=O)Nc3ccc(Cl)c(Cl)c3)n2-c2ccccc2)n(C)c1=O | MTT |  | 80.6
O=C(CN1C(=O)/C(=C/c2cccc(Br)c2)SC1=S)Nc1ccccc1 | MTT |  | 25.5
Cc1ccc(NC(=O)NNC(=O)c2ccc(Nc3nccc(-c4cccnc4)n3)cc2)cc1 | MTT | 24 h | 8.38
COc1ccccc1OCCNC(=O)COc1cccc2[nH]c3ccccc3c12 | CCK-8 | 72 h | > 100
CCC(=O)Nc1cc(Nc2nc(N3CCc4sccc4C3)c3cccnc3n2)c(OC)cc1N1CCN(C(C)=O)CC1 | MTT |  | 7.01
CC(C)(C)NC(=O)NNC(=O)c1ccc(Nc2nccc(-c3ccc(Cl)cc3)n2)cc1 | MTT |  | 19.5
